Source: ChEMBL document CHEMBL3784963, “Synthesis, cytotoxic activity evaluation and HQSAR study of novel isosteviol derivatives as potential anticancer agents” (Eur J Med Chem, 2016)

Experiments:
Format in all cases: functional, cell-based
[1] = Cytotoxicity against human HGC27 cells assessed as growth inhibition after 72 hrs by MTT assay; conditions: HGC-27, 72 h
Procedure, shortened: (§1)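 MTT cytotoxicity assay on three human cancer cell lines: HCT-116 (colon carcinoma), HGC-27 (gastric carcinoma) and JEKO-1 (mantle cell lymphoma).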

[2] = Cytotoxicity against human HCT116 cells assessed as growth inhibition after 72 hrs by MTT assay; conditions: HCT-116, 72 h; procedure, shortened: as §1
[3] = Cytotoxicity against human JeKo1 cells assessed as growth inhibition after 72 hrs by MTT assay; conditions: JeKo-1, 72 h; procedure, shortened: as §1

| SMILES | IC50 [1] [µM] | IC50 [2] [µM] | IC50 [3] [µM] |
| --- | --- | --- | --- |
| CCOC(=O)[C@]1(C)CCC[C@@]2(C)[C@@H]3CC[C@@]4(C)C[C@]3(CC[C@@H]21)[C@H](CO)[C@H]4NC(=S)Nc1ccccc1F | 7.38 | 4.85 | 35.7 |
| CCOC(=O)[C@]1(C)CCC[C@@]2(C)[C@@H]3CC[C@@]4(C)C[C@]3(CC[C@@H]21)[C@H](CO)[C@H]4NC(C)=O | 18 | 15.2 | 62 |
| CCOC(=O)[C@]1(C)CCC[C@@]2(C)[C@@H]3CC[C@@]4(C)C[C@]3(CC[C@@H]21)[C@H](CO)[C@H]4NC(=S)Nc1ccc(F)cc1 | 4.92 | 4.76 | 23.7 |
| CCOC(=O)[C@]1(C)CCC[C@@]2(C)[C@@H]3CC[C@@]4(C)C[C@]3(CC[C@@H]21)[C@H](CO)[C@H]4NC(=S)Nc1ccc(Cl)cc1Cl | 4.78 | 4.02 | 27.3 |
| CCOC(=O)[C@]1(C)CCC[C@@]2(C)[C@@H]3CC[C@@]4(C)C[C@]3(CC[C@@H]21)[C@H](CO)[C@H]4NC(=S)Nc1ccc(C)cc1 | 5.53 | 5.62 | 30.2 |
| CCOC(=O)[C@]1(C)CCC[C@@]2(C)[C@@H]3CC[C@@]4(C)C[C@]3(CC[C@@H]21)[C@H](CO)[C@H]4NC(=S)Nc1ccccc1C | 5.04 | 4.78 | 24.7 |
| CCOC(=O)[C@]1(C)CCC[C@@]2(C)[C@@H]3CC[C@@]4(C)C[C@]3(CC[C@@H]21)[C@H](CO)[C@H]4NC(=S)Nc1ccccc1Cl | 8.98 | 7.23 | 40.7 |
| CCOC(=O)[C@]1(C)CCC[C@@]2(C)[C@@H]3CC[C@@]4(C)C[C@]3(CC[C@@H]21)[C@H](CO)[C@H]4NC(=S)Nc1ccc(OC)cc1 | 7.72 | 4.57 | 40.3 |
| C=C[C@]12CC[C@H]3[C@@](C)(CCC[C@@]3(C)C(=O)OCC)[C@@H]1CC[C@](C)(CN=C=S)C2 | 11.5 | 4.14 | 5.43 |
| CCOC(=O)[C@]1(C)CCC[C@@]2(C)[C@@H]3CC[C@@]4(C)C[C@]3(CC[C@@H]21)[C@H](CO)[C@H]4NC(=S)Nc1ccccc1Br | 15.6 | 20.9 | 14 |
| CCOC(=O)[C@]1(C)CCC[C@@]2(C)[C@@H]3CC[C@@]4(C)C[C@]3(CC[C@@H]21)C[C@H]4N | 2.6 | 5.08 | 2.2 |
| CCOC(=O)[C@]1(C)CCC[C@@]2(C)[C@@H]3CC[C@@]4(C)C[C@]3(CC[C@@H]21)C[C@H]4N=C=S | 11.6 | 6.96 | 38.3 |
| CCOC(=O)[C@]1(C)CCC[C@@]2(C)[C@@H]3CC[C@@]4(C)C[C@]3(CC[C@@H]21)[C@H](CO)[C@H]4NC(=S)Nc1cccc(OC)c1 | 7.21 | 3.84 | 31.9 |
| CCOC(=O)[C@]1(C)CCC[C@@]2(C)[C@@H]3CC[C@@]4(C)C[C@]3(CC[C@@H]21)[C@H](CO)[C@H]4NC(=S)Nc1cccc(C)c1 | 4.36 | 4.63 | 20.8 |
| CCOC(=O)[C@]1(C)CCC[C@@]2(C)[C@@H]3CC[C@@]4(C)C[C@]3(CC[C@@H]21)[C@H](COC(C)=O)[C@H]4NC(C)=O | 20.5 | 20.1 | 60.6 |
| CCOC(=O)[C@]1(C)CCC[C@@]2(C)[C@@H]3CC[C@@]4(C)C[C@]3(CC[C@@H]21)[C@H](CO)[C@H]4NC(=S)Nc1cccc(Cl)c1 | 5.46 | 2.75 | 20.5 |
| CCOC(=O)[C@]1(C)CCC[C@@]2(C)[C@@H]3CC[C@@]4(C)C[C@]3(CC[C@@H]21)[C@H](CO)[C@H]4NC(=S)Nc1c(C)cccc1C | 8.9 | 4.54 | 21.1 |
| CCOC(=O)[C@]1(C)CCC[C@@]2(C)[C@@H]3CC[C@@]4(C)C[C@]3(CC[C@@H]21)[C@H](CO)[C@H]4NC(=S)Nc1ccccc1 | 5.16 | 5.79 | 27.3 |

| SMILES | IC50 [1] [µM] | IC50 [2] [µM] | IC50 [3] [µM] |
| --- | --- | --- | --- |
| CCOC(=O)[C@]1(C)CCC[C@@]2(C)[C@@H]3CC[C@@]4(C)C[C@]3(CC[C@@H]21)C[C@H]4NC(=S)NC1CCCCC1 | 92.2 | 82.6 | 94.8 |
| CCOC(=O)[C@]1(C)CCC[C@@]2(C)[C@@H]3CC[C@@]4(C)C[C@]3(CC[C@@H]21)[C@H](CO)[C@H]4NC(=S)Nc1cccc(Br)c1 | 9.15 | 4.17 | 27.3 |
| CCOC(=O)[C@]1(C)CCC[C@@]2(C)[C@@H]3CC[C@@]4(C)C[C@]3(CC[C@@H]21)C[C@H]4NC(=S)N[C@@H](C)c1ccccc1 | 18.2 | 6.63 | 15.2 |
| CCOC(=O)[C@]1(C)CCC[C@@]2(C)[C@@H]3CC[C@@]4(C)C[C@]3(CC[C@@H]21)[C@H](CO)[C@H]4NC(=S)Nc1ccccc1[N+](=O)[O-] | 22.8 | 11.7 | 26.9 |
| C[C@@]12CC[C@@H]3[C@@](CC[C@H]4[C@@]3(C)CCC[C@@]4(C)C(=O)O)(CC1=O)C2 [ISOSTEVIOL] | > 100 | > 100 | > 100 |
| CCOC(=O)[C@]1(C)CCC[C@@]2(C)[C@@H]3CC[C@@]4(C)C[C@]3(CC[C@@H]21)[C@H](CO)[C@H]4NC(=S)Nc1ccccc1OC | 9.02 | 5.4 | 28.3 |
| CCOC(=O)[C@]1(C)CCC[C@@]2(C)[C@@H]3CC[C@@]4(C)C[C@]3(CC[C@@H]21)C[C@H]4NC(=S)NNC(=O)c1ccccc1 | 26.2 | 15.1 | 56.8 |
| C=C[C@]12CC[C@H]3[C@@](C)(CCC[C@@]3(C)C(=O)OCC)[C@@H]1CC[C@](C)(CN)C2 | 3.02 | 2.46 | 2.16 |
| C=C[C@]12CC[C@H]3[C@@](C)(CCC[C@@]3(C)C(=O)OCC)[C@@H]1CC[C@](C)(CNC(=S)Nc1ccccc1)C2 | 6.69 | 3.47 | 2.77 |
| CCOC(=O)[C@]1(C)CCC[C@@]2(C)[C@@H]3CC[C@@]4(C)C[C@]3(CC[C@@H]21)[C@H](CO)[C@H]4NC(=S)Nc1ccc([N+](=O)[O-])cc1 | 2.35 | 1.45 | 3.54 |
| CCOC(=O)[C@]1(C)CCC[C@@]2(C)[C@@H]3CC[C@@]4(C)C[C@]3(CC[C@@H]21)[C@H](CO)[C@H]4NC(=S)Nc1ccc(Br)cc1 | 2.98 | 2.21 | 6.73 |
| CCOC(=O)[C@]1(C)CCC[C@@]2(C)[C@@H]3CC[C@@]4(C)C[C@]3(CC[C@@H]21)[C@H](CO)[C@H]4N | 5.83 | 4.89 | 3.54 |
| CCOC(=O)[C@]1(C)CCC[C@@]2(C)[C@@H]3CC[C@@]4(C)C[C@]3(CC[C@@H]21)[C@H](CO)[C@H]4N=C=S | 7.7 | 4.45 | 30.1 |
| CCOC(=O)[C@]1(C)CCC[C@@]2(C)[C@@H]3CC[C@@]4(C)C[C@]3(CC[C@@H]21)[C@H](CO)[C@H]4NC(=S)Nc1cccc([N+](=O)[O-])c1 | 2.38 | 1.88 | 5.26 |
| CCOC(=O)[C@]1(C)CCC[C@@]2(C)[C@@H]3CC[C@@]4(C)C[C@]3(CC[C@@H]21)[C@H](CO)[C@H]4NC(=S)Nc1ccc(Cl)cc1 | 3.33 | 4.41 | 5.76 |
| CCOC(=O)[C@]1(C)CCC[C@@]2(C)[C@@H]3CC[C@@]4(C)C[C@]3(CC[C@@H]21)[C@H](CO)[C@H]4NC(=S)Nc1cccc(F)c1 | 4.98 | 4.91 | 28.9 |
| CCOC(=O)[C@]1(C)CCC[C@@]2(C)[C@@H]3CC[C@@]4(C)C[C@]3(CC[C@@H]21)C[C@H]4NC(=S)Nc1ccccc1 | 13.8 | 8.66 | 21.5 |
| CCOC(=O)[C@]1(C)CCC[C@@]2(C)[C@@H]3CC[C@@]4(C)C[C@]3(CC[C@@H]21)[C@H](CO)[C@@H]4N | 7.25 | 4.9 | 2.47 |
